Measured values reported in ChEMBL document CHEMBL1932929, “Lead optimization of 2-(piperidin-3-yl)-1H-benzimidazoles: identification of 2-morpholin- and 2-thiomorpholin-2-yl-1H-benzimidazoles as selective and CNS penetrating H₁-antihistamines for insomnia” (Bioorg Med Chem Lett, 2012).

Tests used:
[1] = Drug uptake in brain of Sprague-Dawley rat at 10 mg/kg, po measured after 4 hrs; type: ADME, organism-based; parameters: dose 10 mg/kg, route oral; conditions: read-out: Drug uptake
[2] = Drug uptake in brain of Sprague-Dawley rat at 30 mg/kg, po measured after 4 hrs; type: ADME, organism-based; parameters: dose 30 mg/kg, route oral; conditions: read-out: Drug uptake
Outline: (§1)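 Single oral dose to Sprague Dawley rats; plasma and brain levels measured at 4 h; brain/plasma ratio taken from these 4 h levels.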

[3] = Ratio drug uptake in brain to plasma of Sprague-Dawley rat at 30 mg/kg, po measured after 4 hrs; type: ADME, organism-based; parameters: dose 30 mg/kg, route oral; conditions: read-out: BPR; outline: as §1
[4] = Drug uptake in plasma of Sprague-Dawley rat at 30 mg/kg, po measured after 4 hrs; type: ADME, organism-based; parameters: dose 30 mg/kg, route oral; conditions: read-out: Drug uptake; outline: as §1
[5] = Lipophilicity, log P of the compound; type: physicochemical; conditions: octanol/water
Outline: (§2)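 Calculated values, not experimentally measured.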

[6] = Dissociation constant, pKa of the compound; type: physicochemical; outline: as §2

Row | logP [5] | pKa [6] | SMILES | other results
1 | – | – | CN(CC1CCOCC1)C1CCN(c2nc3ccccc3n2Cc2ccc(F)cc2)CC1 | concentration at 4 h [1]: 94 ng/g
2 | – | – | COc1ccc(Cn2c([C@H]3CNCCS3)nc3ccccc32)cc1 | concentration at 4 h [2]: 380 ng/g; Kp at 4 h [3]: 1.4; concentration at 4 h [4]: 260 ng/mL
3 | 3.4 | 7.4 | Cc1ccc(Cn2c(C3CNCCO3)nc3ccccc32)cc1C (single isomer, unassigned; (+)) | –
4 | 3.3 | 7.5 | Cc1ccc(Cn2c([C@@H]3CNCCS3)nc3ccccc32)cc1C | –
